# High-throughput results as filed in PubChem.
# Hits are enriched below; roughly 2.7% of the tested compounds scored in any of these assays.
# Wee1 stabilizer – human Wee1 degradation inhibition, primary screen. HeLa Luc-Wee1K328M stability, luciferase luminescence; 100% = proteasome inhibitor MG132 effect. P30291. reporter increase, % at 5 µM. AID 1321. 220,000 compounds, 1.2% hits;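 active = activation above the mean of all tested compounds plus 3 SD, set per screening run, cut at about 8.8% in these data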;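 note: cells exposed to compound for 20 h before luminescence read; 0% = DMSO alone and 100% = MG132 at 30 µM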
# TNF necrop inh – TNF-alpha cell death inhibition in Jurkat FADD-/- cells. Jurkat FADD-/- TNF necroptosis rescue, ATP luminescence, 24 h; 0 = TNF only, 100 = no-TNF cells. activation (protection from cell death), % at 10 µM. 220,000 compounds, 0.068% hits;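 active = activation, meaning protection from cell death, of at least 50% relative to plate controls; inactive = activation below 50%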;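 note: necroptosis triggered by 40 ng/mL TNF-alpha added together with compound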
# PfM18AAP inh-1 – PfM18AAP enzyme inhibition; 290,000 compounds, 1.2% hits; inhibition, % at 7.35 µM; recombinant PfM18AAP, H-Glu-NHMec fluorogenic cleavage;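 active = inhibition above the campaign mean inhibition over all tested compounds plus 3 SD, cut at about 28% in these data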;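 note: 0% = plate median of test compound wells and 100% = 2 mM ZnCl2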
# zVAD death inh – L929 zVAD cell death inhibition. L929 zVAD necroptosis rescue, ATP luminescence, 24 h; with zVAD 60 µM. viability rescue, % at 10 µM. 220,000 compounds, 0.38% hits;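 active = activation, scaled between plate controls, above about 75%, limit read from the data; inactive = activation under that limit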;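 note: 0% = zVAD with DMSO and 100% = DMSO alone without zVAD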
# RBBP9 inh – human RBBP9 hydrolase inhibition; inhibition, % at 7.94 µM; recombinant RBBP9, FP-Rh probe fluorescence polarization; 220,000 compounds, 0.2% hits; AID 1515;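 active = inhibition above the campaign mean of all tested compounds plus 3 SD, cut at about 14% in these data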;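 note: plate controls were DMSO wells with RBBP9 for no effect and wells lacking RBBP9 protein for full effect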
# Target sequence (O75884 whole entry, looked up): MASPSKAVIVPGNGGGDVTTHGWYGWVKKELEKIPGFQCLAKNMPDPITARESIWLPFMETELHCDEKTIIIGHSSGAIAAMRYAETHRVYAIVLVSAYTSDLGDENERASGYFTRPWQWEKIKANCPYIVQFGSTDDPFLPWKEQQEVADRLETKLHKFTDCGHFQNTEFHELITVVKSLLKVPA
#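 Material: RBBP9 protein. Amount: RBBP9 at 2.5 µM in dispensed solution, before mixing. Schedule: 30 min then 45 min, 25 °C. Medium: Tris buffer pH 8.0, NaCl, Pluronic. Measured by: fluorescence polarization. Measure: percent inhibition from mP, scaled between DMSO and no-protein wells. Replication: one well per compound.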
# p97 ATPase inh – blocks human p97 ATPase activity. 220,000 compounds, 0.42% hits. recombinant p97 ATPase, Kinase-Glo ATP luminescence, 3 h. P55072. inhibition, % at 8 µM; in the data active = inhibition above about 15%;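 note: 0% = DMSO vehicle and 100% = wells lacking enzyme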
# PfM18AAP inh-2 – confirmation of Plasmodium falciparum M18 aspartyl aminopeptidase inhibitors; shares compounds with PfM18AAP inh-1; recombinant PfM18AAP, H-Glu-NHMec fluorogenic cleavage; inhibition, % at 7.35 µM; 2,400 compounds, 28% hits; AID 2170;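 active = mean inhibition over replicate wells above the hit cutoff set for the earlier primary screen, cut at about 29% in these data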;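 note: 0% = median of test compound wells and 100% = 2 mM ZnCl2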
# CTSL1 confirm – Cathepsin L (human) inhibition, confirmation; inhibition, % at 5.96 µM; shares compounds with PfM18AAP inh-1; purified cathepsin L1, Z-Leu-Arg-MCA fluorescence; 2,400 tested, under 10 active; AID 2178;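 active = average inhibition across replicates above the hit cutoff set in the earlier primary screen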;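 note: 0% = median of test compound wells and 100% = Z-Phe-Ala-diazomethylketone 1 µM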
# Target sequence (P07711 whole entry, looked up): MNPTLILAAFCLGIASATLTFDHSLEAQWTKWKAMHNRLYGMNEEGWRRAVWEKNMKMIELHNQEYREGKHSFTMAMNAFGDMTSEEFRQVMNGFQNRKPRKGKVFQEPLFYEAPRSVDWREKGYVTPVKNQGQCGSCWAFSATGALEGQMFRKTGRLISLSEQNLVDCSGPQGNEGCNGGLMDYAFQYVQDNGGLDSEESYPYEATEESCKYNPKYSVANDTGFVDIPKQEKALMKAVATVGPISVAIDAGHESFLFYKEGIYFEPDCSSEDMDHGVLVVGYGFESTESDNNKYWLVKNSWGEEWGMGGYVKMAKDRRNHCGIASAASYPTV
# * = called active by the depositor; . = not tested or not shown.
SMILES,Wee1 stabilizer,TNF necrop inh,PfM18AAP inh-1,zVAD death inh,RBBP9 inh,p97 ATPase inh,PfM18AAP inh-2,CTSL1 confirm
Cc1cc(N2CCCC2=O)ccc1S(=O)(=O)NC1CCCCC1,.,.,-10.6,.,.,.,.,.
CCOC(=O)c1c(NC(=O)C2CCCO2)sc(C(=O)OC(C)(C)C)c1C (centres undefined),-1.3,-0.1,34.8*,-0.3,-10.8,-1.0,6.6,4.5
CC(NC(=O)c1ccc(OC2CCN(S(=O)(=O)N(C)C)CC2)cc1)C1CC1 (centres undefined),3.8,1.3,-3.4,4.2,-8.0,-9.3,.,.
O=[N+]([O-])c1cc([N+](=O)[O-])c2nonc2c1Nc1ccccc1O,.,.,38.1*,.,.,.,-2.3,3.0
COc1cc(/C=N/N2C(C)CCCC2C)cc(OC)c1O (centres undefined),.,.,39.2*,.,.,.,-31.4,-7.8
CNC(=O)C1C(=S)NC(N)=C(C#N)C1c1ccccc1 (centres undefined),-1.6,-4.3,47.3*,-1.0,-2.3,-3.1,22.6,-0.2
NS(=O)(=O)c1cccc(NC(=O)Cc2ccc(Cl)c(Cl)c2)c1,-3.8,3.6,7.8,1.0,-1.4,5.6,.,.
CC(=O)NC(CC(=O)NNC(=O)c1cc2ccccc2cc1O)c1ccccc1 (centres undefined),.,.,32.0*,.,.,.,-15.8,1.1
COc1ccc(Cc2nc3ccc(C(=O)N(C)C(C)c4ccon4)cc3o2)cc1 (centres undefined),.,.,-6.5,.,.,.,.,.
O=C(O)c1ccc2c(c1)C(=O)N(c1cc([N+](=O)[O-])ccn1)C2=O,.,.,-1.2,.,.,.,.,.
Cc1ccc(-n2c(N)c(C(N)=O)sc2=S)c(C)c1,-4.3,-0.1,39.1*,24.9,-3.4,4.8,7.7,5.1
CC(OC(=O)Cn1[nH]c(=O)c2ccccc2c1=O)C(=O)c1ccccc1 (centres undefined),.,.,3.2,.,.,.,.,.
C=CCOC(=O)C1=C(C)NC(SCC(=O)Nc2nccs2)=C(C#N)C1c1ccc(Cl)cc1 (centres undefined),-2.2,2.1,-9.7,0.7,-8.0,1.9,.,.
Cc1ccc(S(=O)(=O)NC(=NC2CCCCC2)c2ccc(Cl)cc2)cc1,.,.,3.7,.,.,.,.,.
Cc1ccc(S(=O)(=O)NN2C(=O)c3ccccc3NC2(C)C)cc1,-1.6,1.9,-9.1,0.6,-4.3,2.9,.,.
CCN(CC)c1ccc(N=Cc2cc(Br)ccc2O)cc1,2.1,-4.5,36.7*,0.3,5.8,2.1,-18.1,-4.9
CCOc1ccc(NS(=O)(=O)c2cc3c4c(c2)C(C)C(=O)N4CCC3)cc1 (centres undefined),.,.,-4.8,.,.,.,.,.
O=C(NNc1cccc(Cl)n1)Nc1ccc(Cl)cc1,-2.2,0.1,55.8*,-0.2,-2.7,0.9,35.8*,-2.4
NC(=O)C1CCN(C(=S)c2ccc(-c3ccc(Br)cc3)o2)CC1,-0.9,1.3,49.0*,0.9,-10.0,2.8,-13.2,7.1
c1ccc(Oc2c3ccccc3nc3ccccc23)cc1,0.5,-16.2,0.0,-1.2,2.2,6.8,.,.
COc1cc([N+](=O)[O-])ccc1NC(=O)CSc1nnc(C)c(C)n1,-3.0,0.7,2.2,10.9,-2.2,-0.3,.,.
CCC(=O)/C=C1/Sc2ccccc2N1CC,-1.4,-2.7,53.6*,0.0,-4.0,0.2,7.1,4.3
CCC1CCCCN1CCCNC(=O)CNC(=O)c1nn(-c2ccc(OC)c(Cl)c2)c(=O)c2ccccc12 (centres undefined),.,.,-3.7,.,.,.,.,.
Cc1ccc(Nc2ccc(C(=O)O)cc2N)cc1,4.4,-4.4,54.7*,-0.1,-2.2,-2.8,3.9,6.9
COc1ccc2c(-c3ccccc3)cc(N3CCOCC3)nc2c1,-0.1,-7.4,50.5*,0.4,-9.8,1.3,-44.3,5.9
O=C(CCc1ccc(O)c(O)c1)NNC(=S)Nc1ccc(Br)cc1Cl,-1.6,-1.8,53.6*,2.8,-8.4,-4.5,9.6,-8.7
CCCCNC(=S)NNC(=O)c1ccc2c(c1)OCO2,-1.5,0.5,7.4,-0.1,-8.1,-1.9,.,.
CCN(CCNC(=O)C1CCN(S(C)(=O)=O)CC1)c1ccccc1,-4.2,-3.1,3.3,0.1,7.7,3.1,.,.
O=C(c1cccc(C(F)(F)F)c1)C1CCCN(C(=O)CCCN2CCCC2=O)C1 (centres undefined),-1.2,0.9,4.2,-0.2,-1.1,2.1,.,.
